Like-named read-outs stand apart in the source and are kept apart here.
Legend:
DnaK-DnaJ complex = DnaK-DnaJ complex (Escherichia coli, UniProt P0A6Y8); test: ATPase assay of the DnaK-DnaJ system; assay type: biochemical; details: for effect on stimulatory activity of DnaJ on DnaK ATPase: DnaJ titration
DnaK (wild type) = DnaK (wild type) (Escherichia coli, UniProt P0A6Y8); test: Tryptophan fluorescence quench, apparent affinity of myricetin for DnaK; assay type: binding; details: apparent affinity (Kapp), wild type DnaK 3 μM, ATP 1 mM
Sequence of DnaK (wild type) (P0A6Y8 whole entry): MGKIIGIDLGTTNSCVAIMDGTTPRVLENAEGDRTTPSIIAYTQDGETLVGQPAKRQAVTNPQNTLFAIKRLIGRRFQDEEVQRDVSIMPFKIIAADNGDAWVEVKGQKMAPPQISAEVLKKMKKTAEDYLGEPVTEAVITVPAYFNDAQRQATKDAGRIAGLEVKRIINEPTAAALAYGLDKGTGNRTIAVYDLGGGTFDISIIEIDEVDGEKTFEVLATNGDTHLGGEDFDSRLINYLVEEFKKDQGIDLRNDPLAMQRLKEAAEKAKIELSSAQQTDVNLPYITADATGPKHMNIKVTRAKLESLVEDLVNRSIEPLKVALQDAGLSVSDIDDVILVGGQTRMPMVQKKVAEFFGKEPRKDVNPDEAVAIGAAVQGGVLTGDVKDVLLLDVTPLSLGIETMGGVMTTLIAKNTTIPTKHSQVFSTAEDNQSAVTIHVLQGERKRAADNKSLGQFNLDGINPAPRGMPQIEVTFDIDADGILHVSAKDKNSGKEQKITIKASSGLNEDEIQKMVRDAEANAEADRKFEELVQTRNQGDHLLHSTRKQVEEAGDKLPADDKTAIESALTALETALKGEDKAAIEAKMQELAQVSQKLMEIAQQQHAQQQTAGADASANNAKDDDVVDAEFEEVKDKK
In short: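 Test compound was added at various concentrations to wild-type DnaK, read at 342 nm (Ex 295 nm) for tryptophan fluorescence quench. Conditions were 5 μM nucleotide-free DnaK alone, 5 μM DnaK with 2 mM ATP, or 3 μM DnaK with 1 mM ATP. Apo-DnaK was eluted from the ATP column with 1 M NaCl. DnaK-free controls were subtracted. Triplicates, ± SEM.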

DnaK K106A = DnaK K106A (Escherichia coli, UniProt P0A6Y8, K106A); test: Tryptophan fluorescence quench, DnaK K106A control mutant; assay type: binding
In short: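 DnaK alanine mutants were used at 3 μM with 1 mM ATP. Test compound was added at various concentrations, and quench of intrinsic tryptophan fluorescence was read at 342 nm (Ex 295 nm). Readings from controls lacking DnaK were subtracted, and apparent affinity was derived from the concentration series.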

DnaK [1] = molecular target: T1, DnaK (Escherichia coli, UniProt P0A6Y8); test: Tryptophan fluorescence response of DnaK to ATP binding; details: myricetin 100 μM, DnaK 5 μM, ATP 100 μM
T1 sequence (P0A6Y8 whole entry): as above
In short: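 Apo-DnaK (6 μM) was preincubated with test compound (125 μM) for 1 h at 37 °C. Then 500 μM ATP or buffer (Tris, KCl, MgCl2, pH 7.4) was added as one-fifth of the final volume; these are pre-mix concentrations. Tryptophan emission was scanned from 300–400 nm at 295 nm excitation. Runs were done in triplicate.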

DnaJ = DnaJ (Escherichia coli, UniProt P08622); test: Isothermal calorimetry; assay type: binding; details: DnaJ 10 μM; titrations noisy
Sequence of DnaJ (P08622 whole entry, the tested form may be a part): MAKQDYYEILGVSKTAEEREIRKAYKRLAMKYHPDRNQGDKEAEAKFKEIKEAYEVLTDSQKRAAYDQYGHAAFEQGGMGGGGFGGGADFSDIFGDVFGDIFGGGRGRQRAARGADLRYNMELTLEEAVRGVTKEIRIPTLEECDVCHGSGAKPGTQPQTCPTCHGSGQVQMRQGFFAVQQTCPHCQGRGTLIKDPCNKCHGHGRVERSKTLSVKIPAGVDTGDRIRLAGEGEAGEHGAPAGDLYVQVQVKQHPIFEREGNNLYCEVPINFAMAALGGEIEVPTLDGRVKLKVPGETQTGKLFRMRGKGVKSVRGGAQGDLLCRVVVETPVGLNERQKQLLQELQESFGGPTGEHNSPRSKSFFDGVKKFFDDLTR

[2] = molecular target: J domain (residues 2–108) (Escherichia coli, UniProt P08622); test: Isothermal calorimetry; assay type: binding; details: truncated J domain residues 2–108
Sequence of J domain (residues 2–108) (P08622 2-108): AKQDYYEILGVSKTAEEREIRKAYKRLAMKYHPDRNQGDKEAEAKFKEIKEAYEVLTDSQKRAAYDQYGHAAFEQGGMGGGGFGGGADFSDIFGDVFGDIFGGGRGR

DnaK [3] = molecular target: T1, DnaK; test: Intrinsic ATPase activity of DnaK; assay type: biochemical
In short: (§1)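 ATP turnover was measured for purified E. coli DnaK (His-tag cleaved) in the established ATPase assay, alone or with the stimulating partner named. Results are means of triplicates ± SEM.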

DnaK-GrpE = DnaK-GrpE (Escherichia coli, UniProt P0A6Y8); test: GrpE-mediated stimulation of DnaK ATP turnover; assay type: biochemical
Sequence of DnaK-GrpE (P0A6Y8 whole entry): as the sequence (P0A6Y8 whole entry) above
In short: as §1

DnaK [4] = molecular target: T1, DnaK; test: Peptide substrate; assay type: biochemical; details: model substrate NRLLLTG
In short: as §1

DnaK-J domain = DnaK-J domain (Escherichia coli, UniProt P0A6Y8); test: J domain stimulation of DnaK ATP turnover; assay type: biochemical
Sequence of DnaK-J domain (P0A6Y8 whole entry, the tested form may be a part): as the sequence (P0A6Y8 whole entry) above
In short: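 For J-domain-stimulated turnover, His-tagged DnaJ J domain (residues 2–108) was purified with an extra gel-filtration step and stored in Tris pH 7.5 with 150 mM KCl and 5 mM MgCl2. It was then run in the established DnaK ATPase assay. Results are means of triplicates ± SEM.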

DnaK-DnaJ-GrpE = DnaK-DnaJ-GrpE (Escherichia coli, UniProt P0A6Y8); test: ATPase assay of DnaK-DnaJ in the presence of GrpE; assay type: biochemical; details: saturating GrpE (2 μM); DnaK 0.6 μM, DnaJ 1 μM
In short: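 Purified E. coli DnaK (0.6 μM) and DnaJ (1 μM), with His-tags cleaved, were run in the established ATPase assay with GrpE at 2 μM or a range of GrpE levels. Test compound was given as a dose series, and IC50 was taken from the dose response. Values are means of triplicates ± SEM.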

DnaK-DnaJ = DnaK-DnaJ (Escherichia coli, UniProt P0A6Y8); assay type: binding
Sequence of DnaK-DnaJ (P0A6Y8 whole entry): as above
In short: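 Firefly luciferase was partially digested and adsorbed onto microtiter wells. DnaK was added with DnaJ titrated, in the presence or absence of test compound. Bound DnaK was detected with an anti-DnaK antibody. Each point is the mean of triplicates ± SEM.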

DnaK-DnaJ interaction = DnaK-DnaJ interaction (Escherichia coli, UniProt P0A6Y8); test: DnaK-DnaJ interaction by FRET; assay type: binding; details: for effect on binding of DnaJ to DnaK: ATP 2 mM
Sequence of DnaK-DnaJ interaction (P0A6Y8 whole entry): as above

[5] = read-out: IC50 against the DnaK-DnaJ system, DnaK 0.6 μM, DnaJ 1 μM

Sequence of DnaK-DnaJ complex (P0A6Y8 whole entry, one chain of several): as the sequence (P0A6Y8 whole entry) above

O=C(O[C@@H]1Cc2c(O)cc(O)cc2O[C@@H]1c1ccc(O)c(O)c1)c1cc(O)c(O)c(O)c1 [ECG, epicatechin-3-gallate]
IC50 (DnaK-DnaJ complex): 6 ± 0.9 µM

COc1cc(O)c2c(=O)c(O)c(-c3ccc(O)c(O)c3)oc2c1 [rhamnetin]
activity against DnaK-DnaJ (DnaK-DnaJ complex; DnaK 0.6 μM, DnaJ 1 μM): inactive

O=c1c(O)c(-c2cc(O)c(O)c(O)c2)oc2cc(O)cc(O)c12 [myricetin]
IC50 (DnaK-DnaJ complex): 14.5 µM
inhibition (up to, maximal) (DnaK-DnaJ complex; DnaK 0.6 μM, DnaJ 1 μM): up to 75%
effect on stimulatory activity of DnaJ on DnaK ATPase (DnaK-DnaJ complex; myricetin 50 μM): dramatically weakened
effect on stimulatory activity of DnaJ on DnaK ATPase (DnaK-DnaJ complex; myricetin 200 μM): completely suppressed
inhibition at 200 µM (DnaK-DnaJ complex; read-out: percent inhibition): 75%
Kd (DnaK (wild type)): 55 ± 7 µM
Kd (DnaK K106A): 43 ± 5 µM
tryptophan fluorescence response to ATP binding (DnaK [1]): responded normally
binding to DnaJ by ITC (DnaJ): no apparent affinity
binding to J domain by ITC [2]: failed to bind
effect on intrinsic ATPase activity of DnaK (DnaK [3]): no effect
effect on stimulation of DnaK by GrpE (DnaK-GrpE): did not influence
effect on peptide-mediated stimulation of ATP turnover (DnaK [4]): no effect
effect on J domain stimulatory activity (DnaK-J domain): able to block
apparent affinity of myricetin in the presence of DnaJ and GrpE (DnaK-DnaJ-GrpE): significantly enhanced
decrease of maximal amount of bound DnaK (DnaK-DnaJ; 20 μM myricetin): approximately 40%
amount of DnaJ required to promote DnaK binding to luciferase (DnaK-DnaJ; 20 μM myricetin (62 nM without compound)): 1 µM
weakening of Kapp between DnaJ and DnaK (DnaK-DnaJ interaction; 25 μM myricetin, Kapp approx. 560 nM without compound): 5.3 fold
effect on binding of DnaJ to DnaK (DnaK-DnaJ interaction): significantly reduced

O=c1cc(-c2cc(O)c(O)c(O)c2)oc2cc(O)cc(O)c12 [hieracin]
IC50 (DnaK-DnaJ complex; [5]): 28.2 µM

COc1cc(OC)c2c(=O)c(O)c(-c3ccc(OC)c(OC)c3)oc2c1 [QTE, quercetin tetramethyl (5,7,3′,4′) ether]
IC50 (DnaK-DnaJ complex; [5]): > 200 µM

O=c1cc(-c2ccc(O)c(O)c2)oc2cc(O)cc(O)c12 [luteolin]
IC50 (DnaK-DnaJ complex): 9.4 µM

O=c1c(O)c(-c2ccc(O)c(O)c2)oc2cc(O)cc(O)c12 [quercetin]
IC50 (DnaK-DnaJ complex): 27.6 µM
inhibition (up to, maximal) (DnaK-DnaJ complex; DnaK 0.6 μM, DnaJ 1 μM): up to 67%

O=c1c(O)c(-c2ccc(O)cc2)oc2cc(O)cc(O)c12 [kaempferol]
IC50 (DnaK-DnaJ complex): > 200 µM

(±)-catechin
effect on binding of DnaJ to DnaK (DnaK-DnaJ interaction): did not inhibit
